Experimental findings from BindingDB's records for doi:10.1016/j.bmc.2011.02.028 (Kinki University, 2011) are described below.

As a reminder, the IC50 is the concentration needed to halve the response being measured. The low end stands for greater potency in that assay, the high end for weaker potency in that assay.

SMILES strings stand for the structures. Where a name gives a salt, the structure may show the parent alone.

A short description of this test: Inhibition of rat small intestinal maltase after 30 mins. Put shortly: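 Enzyme source was rat small-intestinal brush-border membrane vesicles suspended in 0.1 M maleate buffer, pH 6.0. Substrate solutions were maltose 74 mM (maltase), sucrose 74 mM (sucrase) and isomaltose 7.4 mM (isomaltase). Glucose was measured by glucose oxidase. IC50 was read graphically from % inhibition versus log concentration.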

Regarding `O=S(=O)([O-])O[C@@H]([C@H](O)[C@@H](O)CO)[C@H](O)C[S@@+]1C[C@@H](O)[C@H](O)[C@H]1CO` [ponkoranol], the IC50 was more than 100 µM.

Consider `O=S(=O)([O-])OC[C@H](O)C[S@@+]1C[C@@H](O)[C@H](O)[C@H]1CO` [Salaprinol], for which the 50% inhibitory concentration (IC50) was found to be 3.2 µM.

As for `O=S(=O)([O-])O[C@H]([C@@H](O)[C@@H](O)[C@@H](O)CO)[C@H](O)C[S+]1C[C@@H](O)[C@H](O)[C@H]1CO` (stereo partly drawn) [1,4-dideoxy-1,4-{(S)-[(2S,3R,4S,5S,6S)-2,4,5,6,7-pentahydroxy-3-(sulfooxy)heptyl]episulfoniumylidene}-D-arabinitol inner salt], the IC50 came out at 57 µM.

On to `O=S(=O)([O-])O[C@H]([C@@H](O)[C@H](O)[C@H](O)CO)[C@H](O)C[S+]1C[C@@H](O)[C@H](O)[C@H]1CO` (stereo partly drawn) [1,4-dideoxy-1,4-{(S)-[(2S,3R,4S,5R,6R)-2,4,5,6,7-pentahydroxy-3-(sulfooxy)heptyl]episulfoniumylidene}-D-arabinitol inner salt], for which the half-maximal inhibitory concentration (IC50) was more than 236 µM.

The molecule `O=S(=O)([O-])O[C@H]([C@@H](O)[C@@H](O)[C@H](O)CO)[C@H](O)C[S+]1C[C@@H](O)[C@H](O)[C@H]1CO` (stereo partly drawn) [1,4-dideoxy-1,4-{(S)-[(2S,3R,4S,5S,6R)-2,4,5,6,7-pentahydroxy-3-(sulfooxy)heptyl]-episulfoniumylidene}-D-arabinitol inner salt] gave a concentration for half-maximal inhibition (IC50) of more than 236 µM.

In turn, `O=S(=O)([O-])O[C@H]([C@@H](O)[C@H](O)[C@@H](O)CO)[C@H](O)C[S+]1C[C@@H](O)[C@H](O)[C@H]1CO` (stereo partly drawn) [1,4-dideoxy-1,4-{(S)-[(2S,3R,4S,5R,6S)-2,4,5,6,7-pentahydroxy-3-(sulfooxy)heptyl]episulfoniumylidene}-D-arabinitol inner salt] came in with a half-inhibitory concentration (IC50) of more than 236 µM.
